Where a name gives a salt, the structure may show the parent alone.
Key:
[1] = Inhibitory concentration against tyramine oxidase of Arthrobacter spp.; Not determined.
[2] = Ionization constant was determined; assay type: physicochemical
Outline: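 Determined by pH-metric titration in 0.1 M KNO₃ at 21 °C.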

[3] = Inhibitory concentration against tyramine oxidase of Arthrobacter spp.; Irreversible inhibition
[4] = Inhibitory concentration against tyramine oxidase of Arthrobacter spp.; Competitive inhibition
[5] = molecular target: T1, Amine oxidase [flavin-containing] A (Homo sapiens, UniProt P21397); assay: Inhibitory concentration for human liver monoamine oxidase A
T1 sequence (P21397 whole entry): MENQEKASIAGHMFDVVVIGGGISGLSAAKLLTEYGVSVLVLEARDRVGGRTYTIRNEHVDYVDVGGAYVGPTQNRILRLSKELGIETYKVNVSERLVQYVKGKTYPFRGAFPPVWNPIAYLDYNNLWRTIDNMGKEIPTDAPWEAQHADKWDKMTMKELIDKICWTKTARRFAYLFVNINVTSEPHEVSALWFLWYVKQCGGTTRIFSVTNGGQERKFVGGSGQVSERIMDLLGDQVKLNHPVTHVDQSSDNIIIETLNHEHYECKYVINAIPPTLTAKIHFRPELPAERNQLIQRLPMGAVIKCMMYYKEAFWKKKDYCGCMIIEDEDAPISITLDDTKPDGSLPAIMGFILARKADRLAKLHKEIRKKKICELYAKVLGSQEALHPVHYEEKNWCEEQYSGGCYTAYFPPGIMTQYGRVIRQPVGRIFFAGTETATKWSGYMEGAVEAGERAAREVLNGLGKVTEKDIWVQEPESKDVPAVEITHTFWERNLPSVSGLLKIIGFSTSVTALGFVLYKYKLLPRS

[6] = molecular target: T2, Amine oxidase [flavin-containing] B (Homo sapiens, UniProt P27338); assay: Inhibitory concentration for human liver monoamine oxidase B
T2 sequence (P27338 whole entry): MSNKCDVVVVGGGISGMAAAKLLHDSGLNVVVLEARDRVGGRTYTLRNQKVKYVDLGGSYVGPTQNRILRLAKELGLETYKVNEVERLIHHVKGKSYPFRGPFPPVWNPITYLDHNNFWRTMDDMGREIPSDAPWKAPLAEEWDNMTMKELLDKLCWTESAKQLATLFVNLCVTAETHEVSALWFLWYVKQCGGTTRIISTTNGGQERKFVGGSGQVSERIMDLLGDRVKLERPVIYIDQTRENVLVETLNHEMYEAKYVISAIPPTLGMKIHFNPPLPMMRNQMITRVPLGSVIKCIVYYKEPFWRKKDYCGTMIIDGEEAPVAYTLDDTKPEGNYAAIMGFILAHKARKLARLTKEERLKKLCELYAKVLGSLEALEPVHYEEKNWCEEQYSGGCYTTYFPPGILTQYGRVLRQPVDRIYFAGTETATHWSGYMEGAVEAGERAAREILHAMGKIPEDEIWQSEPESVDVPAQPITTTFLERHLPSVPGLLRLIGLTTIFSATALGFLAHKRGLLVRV

[7] = Inhibition concentration against tyramine oxidase of Arthrobacter spp.; Partially irreversible inhibition

Row | pKa ([2]; read-out: pKa) | IC50 [4] | Structure (SMILES) | also measured
1 | 7.04 |  | Cc1ccc([C@@]2(F)C[C@@H]2N)cc1 | IC50 [1]: 51 µM
2 | 7.31 | 8.1 µM | N[C@@H]1C[C@]1(F)c1ccc(F)cc1 (relative stereo) | 
3 | 7.41 | 0.39 µM | Cc1ccc([C@@]2(F)C[C@H]2N)cc1 (relative stereo) | IC50 [5]: 6.7 µM; IC50 [6]: 6.7 µM
4 | 6.98 |  | N[C@@H]1C[C@]1(F)c1ccccc1 (relative stereo) | IC50 [7]: 190 µM
5 | 7.35 | 3.6 µM | N[C@H]1C[C@]1(F)c1ccccc1 (relative stereo) | 
6 | 6.88 |  | N[C@H]1C[C@]1(F)c1ccc(F)cc1 (relative stereo) | IC50 [7]: 75 µM
7 |  |  | Cl.NC1CC1(F)c1ccc(Cl)cc1 (stereo in doubt) | IC50 [7]: 89 µM; pKa [2]: 6.81
8 | 7.19 | 3.7 µM | NC1CC1(F)c1ccc(Cl)cc1 (trans isomer) | 
9 |  |  | NNC(N)=O [HYDRAZINECARBOXAMIDE] | IC50 [5]: 6.7 µM

Row | Structure (SMILES) | pKa ([2]; read-out: pKa) | IC50 [4] | also measured
10 | NC1CC1c1ccccc1 (stereo not drawn) | 8.5 |  | IC50 [3]: 33 µM
11 | N[C@@H]1C[C@H]1c1ccccc1 (relative stereo) [TRANYLCYPROMINE HYDROCHLORIDE] | 8.47 | 35 µM | 

Source: ChEMBL document CHEMBL1138842, “Fluorinated phenylcyclopropylamines. 2. Effects of aromatic ring substitution and of absolute configuration on inhibition of microbial tyramine oxidase” (J Med Chem, 2004)
